ChEMBL document CHEMBL4229335 (Eur J Med Chem, 2018)

Columns and labels:
L02 = test: Antiproliferative activity against human LO2 cells after 72 hrs by MTT assay; assay type: cell-based; conditions: L02, 72 h
Outline: (§1)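 MTT assay with 72 h exposure to graded concentrations in triplicate. MTT solution then DMSO were added, followed by 10 min at room temperature, with absorbance read at 490 nm. IC50 is reported as the mean of three independent experiments. 5-FU served as positive control.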

Bel7402/5-FU = test: Antiproliferative activity against human Bel7402/5-FU cells after 72 hrs by MTT assay; assay type: functional, cell-based; outline: as §1
HL-60 = test: Antiproliferative activity against human HL60 cells after 72 hrs by MTT assay; assay type: functional, cell-based; conditions: HL-60, 72 h; outline: as §1
PC-3 = test: Antiproliferative activity against human PC3 cells after 72 hrs by MTT assay; assay type: functional, cell-based; conditions: PC-3, 72 h; outline: as §1
Bel-7402 = test: Antiproliferative activity against human Bel7402 cells after 72 hrs by MTT assay; assay type: functional, cell-based; conditions: Bel-7402, 72 h; outline: as §1
[1] = Selectivity index, ratio of IC50 for human LO2 cells to IC50 for human Bel7402 cells; assay type: toxicity; conditions: LO2 cells versus Bel7402 cells, read-out: Ratio IC50
Outline: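 SI was calculated as IC50 in L-02 normal liver cells divided by IC50 in Bel-7402 cells, both from the 72 h MTT assay.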

Row | SMILES | IC50 (L02) [µM] | IC50 (Bel7402/5-FU) [µM] | IC50 (HL-60) [µM] | IC50 (PC-3) [µM] | IC50 (Bel-7402) [µM] | selectivity ratio [1]
1 | COC(=O)[C@H](Cc1ccc(N(CCCl)CCCl)cc1)NC(=O)CCC(=O)O | 68.6 | > 100 | 12.4 | 57.3 | 46.5 | 1.5
2 | C=C1C(=O)[C@@]23C(=O)O[C@H]4CCC(C)(C)[C@H]5C(=O)OC[C@@]45[C@@H]2CC[C@@H]1[C@H]3OC(=O)CCC(=O)N[C@@H](Cc1ccc(N(CCCl)CCCl)cc1)C(=O)OC | > 100 | 12.8 | 18.5 | > 100 | 6.5 | 
3 | C=C1C(=O)[C@]23[C@H](O)[C@H]1CC[C@H]2[C@@]12CO[C@]3(O)[C@@H](O)[C@@H]1C(C)(C)CC[C@@H]2O [ORIDONIN] | 18.9 | 10.5 | 14.3 | 11 | 7.36 | 2.6
4 | O=c1[nH]cc(F)c(=O)[nH]1 [FLUOROURACIL] |  | > 80 |  |  |  | 
5 | C=C1C(=O)[C@@]23C(=O)O[C@H]4CCC(C)(C)[C@H]5[C@H](O)OC[C@@]45[C@@H]2CC[C@@H]1[C@H]3OC(=O)CCCc1ccc(N(CCCl)CCCl)cc1 | 69.9 | 8.49 | 6.35 | 7.32 | 2.08 | 33.6
6 | C=C1C(=O)[C@@]23C(=O)O[C@H]4CCC(C)(C)[C@H]5C(=O)OC[C@@]45[C@@H]2CC[C@@H]1[C@H]3OC(=O)c1ccc(N(CCCl)CCCl)cc1 | 62.8 | 2.9 | 5.57 | 7.03 | 1.6 | 39.3
